According to ChEMBL document CHEMBL4257570, “Discovery and optimization of a novel series of pyrazolyltetrahydropyran N-type calcium channel (Cav 2.2) blockers for the treatment of pain” (Bioorg Med Chem Lett, 2018):
Activity calls are given as the source filed them.

How the values were obtained:
[1] = target: T1, Voltage-dependent N-type calcium channel subunit alpha-1B (Homo sapiens, UniProt Q00975); experiment: Inhibition of Cav2.2 (unknown origin) expressed in HEK293 cells assessed as decrease in KCl depolarization-induced Ca2+ influx measured for 5 mins by fluorescence based FDSS assay; format: cell-based
Target sequence in this assay (Q00975 whole entry): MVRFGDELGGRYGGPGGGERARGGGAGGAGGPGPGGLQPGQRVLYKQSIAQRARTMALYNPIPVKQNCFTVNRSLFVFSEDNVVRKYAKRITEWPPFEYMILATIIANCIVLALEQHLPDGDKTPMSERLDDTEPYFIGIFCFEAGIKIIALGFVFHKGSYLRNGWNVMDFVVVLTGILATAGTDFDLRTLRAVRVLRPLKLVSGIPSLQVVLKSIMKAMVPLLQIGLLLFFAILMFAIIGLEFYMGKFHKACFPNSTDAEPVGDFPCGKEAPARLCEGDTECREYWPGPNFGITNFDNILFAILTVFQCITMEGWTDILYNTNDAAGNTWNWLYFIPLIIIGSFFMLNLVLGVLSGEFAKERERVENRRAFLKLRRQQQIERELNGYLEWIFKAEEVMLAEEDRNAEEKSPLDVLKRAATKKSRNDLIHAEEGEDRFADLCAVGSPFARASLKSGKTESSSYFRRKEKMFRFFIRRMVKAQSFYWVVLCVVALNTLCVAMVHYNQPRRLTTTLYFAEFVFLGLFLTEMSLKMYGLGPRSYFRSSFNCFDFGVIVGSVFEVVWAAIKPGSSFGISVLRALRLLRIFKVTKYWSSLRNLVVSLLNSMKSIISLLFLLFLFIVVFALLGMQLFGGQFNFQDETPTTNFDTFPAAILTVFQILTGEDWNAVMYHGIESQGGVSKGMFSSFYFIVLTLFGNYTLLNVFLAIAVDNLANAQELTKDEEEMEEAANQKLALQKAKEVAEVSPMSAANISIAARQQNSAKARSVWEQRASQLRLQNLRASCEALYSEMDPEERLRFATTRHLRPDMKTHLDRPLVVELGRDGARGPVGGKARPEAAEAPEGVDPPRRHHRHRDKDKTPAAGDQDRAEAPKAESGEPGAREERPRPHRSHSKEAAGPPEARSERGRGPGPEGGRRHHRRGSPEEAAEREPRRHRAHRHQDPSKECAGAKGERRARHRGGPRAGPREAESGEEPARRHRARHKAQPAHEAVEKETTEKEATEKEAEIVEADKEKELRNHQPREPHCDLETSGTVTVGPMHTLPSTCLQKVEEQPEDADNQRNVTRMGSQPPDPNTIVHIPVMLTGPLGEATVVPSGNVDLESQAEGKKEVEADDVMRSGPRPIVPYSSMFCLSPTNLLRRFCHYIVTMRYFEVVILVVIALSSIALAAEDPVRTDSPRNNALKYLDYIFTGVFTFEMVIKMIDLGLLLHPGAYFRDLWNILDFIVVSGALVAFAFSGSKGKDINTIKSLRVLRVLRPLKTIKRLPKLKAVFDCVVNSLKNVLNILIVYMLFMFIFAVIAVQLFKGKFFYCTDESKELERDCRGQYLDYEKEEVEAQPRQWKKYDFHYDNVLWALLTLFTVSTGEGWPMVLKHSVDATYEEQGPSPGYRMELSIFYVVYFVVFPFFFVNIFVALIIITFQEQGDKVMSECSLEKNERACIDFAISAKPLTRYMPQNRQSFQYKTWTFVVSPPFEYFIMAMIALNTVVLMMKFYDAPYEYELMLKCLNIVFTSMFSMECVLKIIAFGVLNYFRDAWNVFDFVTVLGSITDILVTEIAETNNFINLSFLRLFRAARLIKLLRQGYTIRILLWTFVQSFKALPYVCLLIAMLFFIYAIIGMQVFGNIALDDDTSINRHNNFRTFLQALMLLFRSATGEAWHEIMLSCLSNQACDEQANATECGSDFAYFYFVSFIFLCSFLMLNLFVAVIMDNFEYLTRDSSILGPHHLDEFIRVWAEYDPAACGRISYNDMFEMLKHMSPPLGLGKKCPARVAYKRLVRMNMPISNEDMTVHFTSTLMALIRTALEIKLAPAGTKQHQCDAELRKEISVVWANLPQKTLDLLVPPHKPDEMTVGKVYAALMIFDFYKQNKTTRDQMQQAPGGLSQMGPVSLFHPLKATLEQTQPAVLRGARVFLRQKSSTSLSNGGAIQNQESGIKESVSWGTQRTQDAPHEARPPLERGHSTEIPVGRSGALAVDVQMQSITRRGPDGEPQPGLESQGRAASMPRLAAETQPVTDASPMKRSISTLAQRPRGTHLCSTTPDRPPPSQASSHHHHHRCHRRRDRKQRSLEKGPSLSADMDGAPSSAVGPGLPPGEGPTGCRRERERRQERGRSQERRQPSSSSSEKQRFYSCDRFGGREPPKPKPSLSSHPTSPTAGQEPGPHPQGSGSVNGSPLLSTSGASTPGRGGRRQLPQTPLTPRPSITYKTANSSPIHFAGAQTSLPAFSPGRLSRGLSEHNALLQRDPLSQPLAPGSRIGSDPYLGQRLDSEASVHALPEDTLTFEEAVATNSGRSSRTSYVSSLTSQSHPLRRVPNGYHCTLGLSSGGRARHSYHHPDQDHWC

[2] = Metabolic stability of rat liver microsomes assessed as parent compound remaining after 10 mins; format: ADME, microsome; conditions: read-out: Stability
[3] = Metabolic stability of human liver microsomes assessed as parent compound remaining after 10 mins; format: ADME, microsome; conditions: read-out: Stability
[4] = target: T1, Voltage-dependent N-type calcium channel subunit alpha-1B; experiment: Inhibition of high frequency stimulation-induced Cav2.2 (unknown origin) expressed in HEK293 cells at -80 mV holding membrane potential by automated patch clamp assay; format: cell-based
Target sequence in this assay (Q00975 whole entry): as above

[5] = target: T1, Voltage-dependent N-type calcium channel subunit alpha-1B; experiment: Inhibition of low frequency stimulation-induced Cav2.2 (unknown origin) expressed in HEK293 cells at -80 mV holding membrane potential by automated patch clamp assay; format: cell-based
Target sequence in this assay (Q00975 whole entry): as above

L-type calcium channel = L-type calcium channel (Homo sapiens, UniProt O60840+Q01668+Q13698+Q13936); experiment: Inhibition of L-type calcium channel (unknown origin) at 1 uM relative to control; format: protein assay
[6] = Volume of distribution at steady state in rat at 6 mg/kg, po or 1.2 mg/kg, iv; format: ADME, organism-based; conditions: in vivo, read-out: Vdss
Method in brief: (§1)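 Rat PK: oral and intravenous dosing of the same compound in 20% hydroxypropyl-β-cyclodextrin, at 10.0/2.0 or 6.0/1.2 mg/kg po/iv.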

[7] = target: Voltage-gated inwardly rectifying potassium channel KCNH2 (Homo sapiens, UniProt Q12809); experiment: Inhibition of human ERG
Voltage-gated inwardly rectifying potassium channel KCNH2, sequence (Q12809 whole entry): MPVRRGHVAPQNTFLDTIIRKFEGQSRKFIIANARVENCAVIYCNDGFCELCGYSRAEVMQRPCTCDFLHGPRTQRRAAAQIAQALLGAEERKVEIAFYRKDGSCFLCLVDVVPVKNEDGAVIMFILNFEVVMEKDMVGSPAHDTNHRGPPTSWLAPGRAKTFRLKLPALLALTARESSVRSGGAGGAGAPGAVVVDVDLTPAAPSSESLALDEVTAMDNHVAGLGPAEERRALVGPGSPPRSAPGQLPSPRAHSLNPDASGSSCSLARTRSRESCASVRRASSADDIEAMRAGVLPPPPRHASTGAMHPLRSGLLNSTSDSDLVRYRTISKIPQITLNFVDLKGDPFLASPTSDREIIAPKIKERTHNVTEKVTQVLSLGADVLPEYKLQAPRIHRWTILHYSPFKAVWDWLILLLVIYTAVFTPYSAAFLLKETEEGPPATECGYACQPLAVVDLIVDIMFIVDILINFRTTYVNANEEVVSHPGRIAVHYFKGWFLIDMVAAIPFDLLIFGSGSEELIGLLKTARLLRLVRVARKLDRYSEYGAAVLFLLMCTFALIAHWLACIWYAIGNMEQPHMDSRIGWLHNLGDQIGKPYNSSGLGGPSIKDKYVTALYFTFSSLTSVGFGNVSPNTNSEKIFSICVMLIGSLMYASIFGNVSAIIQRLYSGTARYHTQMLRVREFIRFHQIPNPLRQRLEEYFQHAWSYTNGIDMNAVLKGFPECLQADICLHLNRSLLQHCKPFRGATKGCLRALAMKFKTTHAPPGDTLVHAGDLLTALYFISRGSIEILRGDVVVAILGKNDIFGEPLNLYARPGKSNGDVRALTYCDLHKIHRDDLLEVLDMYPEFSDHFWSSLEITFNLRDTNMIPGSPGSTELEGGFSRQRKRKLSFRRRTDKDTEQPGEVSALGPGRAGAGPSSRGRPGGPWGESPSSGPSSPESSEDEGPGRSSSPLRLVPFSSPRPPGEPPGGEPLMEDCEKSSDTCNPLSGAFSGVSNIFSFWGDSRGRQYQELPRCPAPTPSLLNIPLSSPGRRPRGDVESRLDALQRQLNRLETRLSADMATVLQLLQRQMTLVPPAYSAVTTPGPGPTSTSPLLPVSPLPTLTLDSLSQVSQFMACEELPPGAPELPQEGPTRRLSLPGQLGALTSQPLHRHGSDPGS

[8] = Plasma concentration in rat model of complete Freund's adjuvant-induced inflammatory pain at 30 mg/kg, po after 1 hr; format: ADME, organism-based
Method in brief: (§2)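 In separate studies, drug levels in plasma, brain and spinal cord were measured in rats after a 30 mg/kg p.o. dose, sampled at 1 h or 2 h.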

[9] = AUClast in rat at 6 mg/kg, po; format: ADME, organism-based; parameters: dose 6 mg/kg, route oral, time 0 - last; conditions: in vivo; method in brief: as §1
[10] = Drug uptake in brain of rat model of complete Freund's adjuvant-induced inflammatory pain at 30 mg/kg, po after 1 hr; format: ADME, organism-based; conditions: read-out: Drug uptake; method in brief: as §2
[11] = Cmax in rat at 6 mg/kg, po; format: ADME, organism-based; parameters: dose 6 mg/kg, route oral; conditions: in vivo; method in brief: as §1
Rattus norvegicus [12] = experiment: Antiinflammatory activity in rat model of complete Freund's adjuvant-induced inflammatory pain assessed as reduction in thermal hyperalgesia by measuring radiant heat latency at 30 mg/kg, po measured after 30 mins post dose; format: functional, organism-based
Method in brief: (§3)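 CFA rats were confirmed thermally hypersensitive by radiant heat latency (75% cut-off) on test day. They were then dosed p.o. at 2.5 mL/kg with 30 mg/kg in 10% NMP/20% Solutol, or vehicle alone. Paw withdrawal latency to radiant heat was read at 30, 60, 120, 180 and 300 min post-dose. One-way ANOVA with Dunnett's post test.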

Rattus norvegicus [13] = experiment: Antiinflammatory activity in rat model of complete Freund's adjuvant-induced inflammatory pain assessed as reduction in thermal hyperalgesia by measuring radiant heat latency at 30 mg/kg, po measured after 180 mins post dose; format: functional, organism-based; method in brief: as §3
[14] = Oral bioavailability in rat at 6 mg/kg; format: ADME, organism-based; conditions: in vivo; method in brief: as §1
[15] = Half life in rat at 1.2 mg/kg, iv; format: ADME, organism-based; conditions: in vivo; method in brief: as §1
[16] = Drug uptake in spinal cord of rat model of complete Freund's adjuvant-induced inflammatory pain at 30 mg/kg, po after 1 hr; format: ADME, organism-based; conditions: read-out: Drug uptake; method in brief: as §2
[17] = Clearance in rat at 6 mg/kg, po or 1.2 mg/kg, iv; format: ADME, organism-based; conditions: in vivo; method in brief: as §1
[18] = Cmax in rat at 10 mg/kg, po; format: ADME, organism-based; parameters: dose 10 mg/kg, route oral; conditions: in vivo; method in brief: as §1
[19] = Volume of distribution at steady state in rat at 10 mg/kg, po or 2 mg/kg, iv; format: ADME, organism-based; conditions: in vivo, read-out: Vdss; method in brief: as §1
[20] = Plasma concentration in rat model of complete Freund's adjuvant-induced inflammatory painat 30 mg/kg, po after 2 hrs; format: ADME, organism-based; method in brief: as §2
[21] = Half life in rat at 2 mg/kg, iv; format: ADME, organism-based; conditions: in vivo; method in brief: as §1
[22] = AUClast in rat at 10 mg/kg, po; format: ADME, organism-based; parameters: dose 10 mg/kg, time 0 - last, route oral; conditions: in vivo; method in brief: as §1
[23] = Clearance in rat at 10 mg/kg, po or 2 mg/kg, iv; format: ADME, organism-based; conditions: in vivo; method in brief: as §1
[24] = Oral bioavailability in rat at 10 mg/kg; format: ADME, organism-based; conditions: in vivo; method in brief: as §1
Rattus norvegicus [25] = experiment: Antinociceptive activity in Sprague-Dawley rat model of CCI-induced neuropathic pain assessed as reduction in acetone-induced nocifensive response at 30 mg/kg, po measured after 3 hrs relative to control; format: functional
Method in brief: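 CCI rats were given 30 mg/kg p.o. in 10% Solutol/20% HP-β-CD, or vehicle. Cold allodynia was scored as brisk hindpaw withdrawal to acetone applied to the affected paw, over five applications, before dosing and hourly for 3 h. Percent inhibition is relative to the time-zero responses. Two-way repeated-measures ANOVA with Bonferroni test.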

[26] = Drug uptake in brain of rat model of complete Freund's adjuvant-induced inflammatory pain at 30 mg/kg, po after 2 hrs; format: ADME, organism-based; conditions: read-out: Drug uptake; method in brief: as §2
[27] = target: T1, Voltage-dependent N-type calcium channel subunit alpha-1B; experiment: Inhibition of high frequency stimulation-induced Cav2.2 (unknown origin) expressed in HEK293 cells at 5 uM at -80 mV holding membrane potential by automated patch clamp assay relative to control; format: cell-based
Method in brief: (§4)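 Automated whole-cell patch clamp (QPatch-HT) on HEK293 cells stably expressing Cav2.2. Each trial was the 4th train at each drug concentration. 60 μM CdCl2 set the 0% level, and vehicle-treated cells were used to correct for rundown.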
Target sequence in this assay (Q00975 whole entry, looked up): as the sequence (Q00975 whole entry) above

[28] = target: T1, Voltage-dependent N-type calcium channel subunit alpha-1B; experiment: Inhibition of low frequency stimulation-induced Cav2.2 (unknown origin) expressed in HEK293 cells at 5 uM at -80 mV holding membrane potential by automated patch clamp assay relative to control; format: cell-based; method in brief: as §4
Target sequence in this assay (Q00975 whole entry, looked up): as the sequence (Q00975 whole entry) above

IC50 [1] [µM] | remaining at 10 min [2] [%] | remaining at 10 min [3] [%] | IC50 [4] [µM] | IC50 [5] [µM] | Compound | further results
0.007 |  |  |  |  | CC1(C)CC(c2cc(-c3ccc(Cl)cc3)n(-c3ccncc3)n2)CC(C)(C)O1 | 
0.002 | 14 | 40 |  |  | COc1ccccc1-n1nc(C2C[C@H](C)O[C@@H](C)C2)cc1-c1ccc(Cl)cc1 (relative stereo) | 
0.006 |  |  | 0.028 | 0.062 | COc1ccccc1-n1nc(C2CC(C)(C)OC(C)(C)C2)cc1-c1csc(Cl)c1 | inhibition at 1 µM (L-type calcium channel): 12%; Vd [6]: 10.2 L/kg; IC50 [7]: 26 µM; concentration at 1 h [8]: 1.1 µM; AUC(0-t) [9]: 2.66 µg·h/mL; concentration at 1 h [10]: 2.2 µM; Cmax [11]: 0.369 µg/mL; Activity (Rattus norvegicus [12]): Active; Activity (Rattus norvegicus [13]): inactive; bioavailability [14]: 49%; half-life [15]: 10.2 h; concentration at 1 h [16]: 1.9 µM; clearance [17]: 0.954 L/h/kg
0.003 | 18 | 64 | 0.012 | 0.091 | COc1ccccc1-n1nc([C@H]2C[C@@H](C)O[C@@H](C)C2)cc1-c1ccc(Cl)cc1 | 
0.001 | 96 | 97 | 0.016 | 0.024 | COc1ccccc1-n1nc(C2CC(C)(C)OC(C)(C)C2)cc1-c1ccc(Cl)cc1 | inhibition at 1 µM (L-type calcium channel): 0%; Cmax [18]: 0.127 µg/mL; IC50 [7]: 20 µM; Vd [19]: 33.3 L/kg; concentration at 2 h [20]: 0.7 µM; Activity (Rattus norvegicus [12]): Active; Activity (Rattus norvegicus [13]): inactive; half-life [21]: 15.4 h; AUC(0-t) [22]: 1.5 µg·h/mL; clearance [23]: 2.22 L/h/kg; bioavailability [24]: 36%; inhibition in vivo at 30 mg/kg (Rattus norvegicus [25]): 51%; concentration at 2 h [26]: 1.2 µM
0.006 |  |  |  |  | COc1ccccc1-n1nc(C2CC(C)(C)OC(C)(C)C2)cc1-c1ccc(C)nc1 | 
0.002 |  |  | 0.029 | 0.061 | CCOc1ccc(-c2cc(C3CC(C)(C)OC(C)(C)C3)nn2-c2ccccc2OC)cc1 | 
0.001 |  |  | 0.085 | 0.13 | COc1ccccc1-n1nc(C2CC(C)(C)OC(C)(C)C2)cc1-c1ccc(C#N)cc1 | 
0.005 |  |  | 0.044 | 0.2 | CCOc1ccc(-c2cc(C3CC(C)(C)OC(C)(C)C3)nn2-c2ccccc2OC)cn1 | 
0.001 |  |  | 0.1 | 0.59 | CCN(CC)c1ccccc1-n1nc(C2CC(C)(C)OC(C)(C)C2)cc1-c1ccc(Cl)cc1 | 
0.03 | 8 | 75 |  |  | COc1ccccc1-n1nc(C2CCOCC2)cc1-c1ccc(Cl)cc1 | 
0.012 |  |  |  |  | CC1(C)CC(c2cc(-c3ccc(Cl)cc3)n(-c3ccccn3)n2)CC(C)(C)O1 | 
0.003 | 37 | 96 |  |  | COc1ccccc1-n1nc(C2=CC(C)(C)OC(C)(C)C2)cc1-c1ccc(Cl)cc1 | 
0.002 | 21 | 98 | 0.055 | 0.15 | COc1ccccc1-n1nc(C2CCOC(C)(C)C2)cc1-c1ccc(Cl)cc1 (stereo not given) | 
 | 4 | 58 |  |  | COCCCc1cc(-c2ccc(Cl)cc2)n(-c2ccccc2OC)n1 | inhibition [27]: 50%; inhibition [28]: 50%
0.02 | 14 | 26 |  |  | COc1ccccc1-n1nc([C@@H]2CCO[C@@H](C(C)C)C2)cc1-c1ccc(Cl)cc1 (relative stereo) | 
0.007 | 21 | 66 |  |  | COc1ccccc1-n1nc([C@@H]2CCO[C@H](C(C)C)C2)cc1-c1ccc(Cl)cc1 (relative stereo) | 

Compound | IC50 [1] [µM] | remaining at 10 min [2] [%] | remaining at 10 min [3] [%] | IC50 [4] [µM] | IC50 [5] [µM] | further results
COc1ccccc1-n1nc(C2CC(C)(C)OC(C)(C)C2)cc1-c1ccnc(Cl)c1 |  |  |  | 0.25 | 0.74 | 
